Experimental data reported in ChEMBL document CHEMBL1240472, “Hypervalent iodine(III) mediated synthesis of novel unsymmetrical 2,5-disubstituted 1,3,4-oxadiazoles as antibacterial and antifungal agents” (2010).
≈ marks a conversion by molar mass, not a printed value.

Key:
Staphylococcus aureus [1] = test: Antimicrobial activity against Staphylococcus aureus MTCC 96 after by agar well diffusion method; also: test concentration or dose not given here
Aspergillus niger = test: Antimicrobial activity against Aspergillus niger assessed as inhibition of mycelial growth by poisoned food method; format: functional; also: test concentration or dose not given here
Pseudomonas aeruginosa [2] = test: Antimicrobial activity against Pseudomonas aeruginosa MTCC 741 by microdilution assay; format: functional; details: in the assay text read “macrodilution” for “microdilution”
Outline: (§1)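 MIC determined in µg/ml by the macrodilution method, only for compounds active in the primary diffusion screen. Results are means of three replicates.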

Staphylococcus aureus [3] = test: Antimicrobial activity against Staphylococcus aureus MTCC 96 […]; format: functional
Aspergillus flavus = test: Antimicrobial activity against Aspergillus flavus assessed as inhibition of mycelial growth by poisoned food method; format: functional; also: test concentration or dose not given here
Escherichia coli [4] = test: Antimicrobial activity against Escherichia coli MTCC 1652 by microdilution assay; format: functional; details: in the assay text read “macrodilution” for “microdilution”
Outline: as §1

Bacillus subtilis [5] = test: Antimicrobial activity against Bacillus subtilis MTCC 121 by agar well diffusion method; also: test concentration or dose not given here
Bacillus subtilis [6] = test: Antimicrobial activity against Bacillus subtilis MTCC 121 […]; format: functional
Pseudomonas aeruginosa [7] = test: Antimicrobial activity against Pseudomonas aeruginosa MTCC 741 after 24 hrs by […]; format: functional
Outline: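 Agar well diffusion assay (8 mm wells). Inhibition zone diameter read in mm, with the well diameter included in the value. Results are means of three replicates.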

Escherichia coli [8] = test: Antimicrobial activity against Escherichia coli MTCC 1652 by […]; format: functional
For IZ in this document: test concentration or dose not given here.

| Structure (SMILES) | inhibition zone (IZ) (Staphylococcus aureus [1]) | inhibition (INH) (Aspergillus niger) | MIC (Pseudomonas aeruginosa [2]) | MIC (Staphylococcus aureus [3]) | inhibition (INH) (Aspergillus flavus) | MIC (Escherichia coli [4]) | inhibition zone (IZ) (Bacillus subtilis [5]) | MIC (Bacillus subtilis [6]) | inhibition zone (IZ) (Pseudomonas aeruginosa [7]) | inhibition zone (IZ) (Escherichia coli [8]) |
| --- | --- | --- | --- | --- | --- | --- | --- | --- | --- | --- |
| c1ccc(-c2nnc(-c3cn(-c4ccccc4)nc3-c3ccccc3)o2)cc1 | 20.3 mm | 44.4% | > 128 µg/mL | 64 µg/mL (≈ 176 µM) | 61.1% | > 128 µg/mL | 18.6 mm | 128 µg/mL (≈ 351 µM) | 13.6 mm | 14.3 mm |
| Clc1ccc(-c2nn(-c3ccccc3)cc2-c2nnc(-c3ccccc3)o2)cc1 | 21.6 mm | 55.5% | > 128 µg/mL | 32 µg/mL (≈ 80.2 µM) | 44.4% | > 128 µg/mL | 19.6 mm | 64 µg/mL (≈ 160 µM) | 13.6 mm | 15.6 mm |
| Fc1ccc(-c2nn(-c3ccccc3)cc2-c2nnc(-c3ccccc3)o2)cc1 | 18.6 mm | 66.6% | > 128 µg/mL | 128 µg/mL (≈ 335 µM) | 50% | > 128 µg/mL | 20.6 mm | 32 µg/mL (≈ 83.7 µM) | 14.3 mm | 14.3 mm |
| Brc1ccc(-c2nn(-c3ccccc3)cc2-c2nnc(-c3ccccc3)o2)cc1 | 20 mm | 61.1% | > 128 µg/mL | 64 µg/mL (≈ 144 µM) | 55.5% | 128 µg/mL (≈ 289 µM) | 18.3 mm | 128 µg/mL (≈ 289 µM) | 14.6 mm | 16.6 mm |
| Cc1ccc(-c2nn(-c3ccccc3)cc2-c2nnc(-c3ccccc3)o2)cc1 | 18.3 mm | 66.6% | > 128 µg/mL | 128 µg/mL (≈ 338 µM) | 61.1% | > 128 µg/mL | 21.6 mm | 16 µg/mL (≈ 42.3 µM) | 13.6 mm | 15.6 mm |
| COc1ccc(-c2nn(-c3ccccc3)cc2-c2nnc(-c3ccccc3)o2)cc1 | 22.6 mm | 44.4% | > 128 µg/mL | 16 µg/mL (≈ 40.6 µM) | 66.6% | 128 µg/mL (≈ 325 µM) | 20.3 mm | 32 µg/mL (≈ 81.1 µM) | 14 mm | 16.3 mm |
| O=[N+]([O-])c1ccc(-c2nn(-c3ccccc3)cc2-c2nnc(-c3ccccc3)o2)cc1 | 23.3 mm | 50% | > 128 µg/mL | 8 µg/mL (≈ 19.5 µM) | 61.1% | > 128 µg/mL | 21.6 mm | 16 µg/mL (≈ 39.1 µM) | 14.3 mm | 15.6 mm |
| O=[N+]([O-])c1ccc(-n2cc(-c3nnc(-c4ccccc4)o3)c(-c3ccccc3)n2)cc1 | 20.6 mm | 66.6% | > 128 µg/mL | 64 µg/mL (≈ 156 µM) | 66.6% | 128 µg/mL (≈ 313 µM) | 24.3 mm | 8 µg/mL (≈ 19.5 µM) | 15.3 mm | 18.6 mm |
| COc1ccc(-c2nn(-c3ccc([N+](=O)[O-])cc3)cc2-c2nnc(-c3ccccc3)o2)cc1 | 24.3 mm | 55.5% | 64 µg/mL (≈ 146 µM) | 8 µg/mL (≈ 18.2 µM) | 50% | 64 µg/mL (≈ 146 µM) | 23.6 mm | 8 µg/mL (≈ 18.2 µM) | 18.6 mm | 20.6 mm |
| O=[N+]([O-])c1ccc(-n2cc(-c3nnc(-c4ccccc4)o3)c(-c3ccc(F)cc3)n2)cc1 | 21.3 mm | 44.4% | 128 µg/mL (≈ 299 µM) | 32 µg/mL (≈ 74.9 µM) | 55.5% | 64 µg/mL (≈ 150 µM) | 24.3 mm | 8 µg/mL (≈ 18.7 µM) | 16.6 mm | 20 mm |
| O=[N+]([O-])c1ccc(-c2nn(-c3ccc([N+](=O)[O-])cc3)cc2-c2nnc(-c3ccccc3)o2)cc1 | 22.6 mm | 55.5% | > 128 µg/mL | 16 µg/mL (≈ 35.2 µM) | 44.4% | 128 µg/mL (≈ 282 µM) | 23.6 mm | 8 µg/mL (≈ 17.6 µM) | 14.6 mm | 18.3 mm |
| O=C(O)c1cn(C2CC2)c2cc(N3CCNCC3)c(F)cc2c1=O [CIPROFLOXACIN] | 26 mm | – | 5 µg/mL (≈ 15.1 µM) | 5 µg/mL (≈ 15.1 µM) | – | 5 µg/mL (≈ 15.1 µM) | 24 mm | 5 µg/mL (≈ 15.1 µM) | 22 mm | – |
| OC(Cn1cncn1)(Cn1cncn1)c1ccc(F)cc1F [FLUCONAZOLE] | – | 81.1% | – | – | 77.7% | – | – | – | – | – |
